The M2OR odorant receptor database

These compounds were tested against T1, OR5M3 (Homo sapiens) (UniProt Q8NGP4). Conditions: stereoisomer not certain.
T1 sequence (whole entry): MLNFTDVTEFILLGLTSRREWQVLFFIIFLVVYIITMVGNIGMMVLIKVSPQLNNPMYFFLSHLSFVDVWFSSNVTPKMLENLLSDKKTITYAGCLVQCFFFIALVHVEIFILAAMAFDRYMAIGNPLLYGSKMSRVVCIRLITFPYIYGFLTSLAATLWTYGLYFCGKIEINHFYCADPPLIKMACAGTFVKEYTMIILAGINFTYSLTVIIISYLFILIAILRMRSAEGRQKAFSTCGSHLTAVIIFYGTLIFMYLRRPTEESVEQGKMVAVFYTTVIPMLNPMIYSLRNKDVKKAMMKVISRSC
In short: (§1)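 Assay methods differ from source to source, frequently being transient luciferase assays in mammalian cell lines. For each receptor–molecule pair, the label responsive (active) applies when the original authors judged the measured signal statistically different from baseline, and non-responsive (inactive) applies otherwise.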

Compound | odorant receptor agonist call
O=c1ccc2ccccc2o1 | inactive
CCCCCC=O | inactive
CC(C)=CCCC(C)=CCO | inactive
CCCCCCOC(C)=O | inactive
CCOC(=O)C(C)C | inactive
CCCCC(=O)O | inactive
CCCCCCCC(C)=O | inactive

The compounds below were run against T2, OR5P3 (Homo sapiens) (UniProt Q8WZ94). Conditions: stereoisomer not certain.
T2 sequence (whole entry): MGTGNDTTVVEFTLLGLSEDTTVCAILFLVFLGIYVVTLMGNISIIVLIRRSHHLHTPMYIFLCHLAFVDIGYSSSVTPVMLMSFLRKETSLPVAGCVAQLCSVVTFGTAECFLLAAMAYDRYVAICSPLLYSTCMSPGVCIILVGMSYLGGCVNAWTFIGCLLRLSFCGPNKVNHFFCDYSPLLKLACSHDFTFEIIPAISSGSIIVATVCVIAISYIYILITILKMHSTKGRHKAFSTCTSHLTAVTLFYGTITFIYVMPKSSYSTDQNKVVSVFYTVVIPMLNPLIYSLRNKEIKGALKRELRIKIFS
In short: as §1

Compound | odorant receptor agonist call
CCCCCC1=C(C)CCC1=O | inactive
CC(=O)OCc1ccccc1 | inactive
O=c1ccc2ccccc2o1 | active
CCCCCCCCC(=O)O | inactive
COc1cc(C(=O)O)ccc1O | inactive
CC12CCC(CC1=O)C2(C)C (stereo unspecified) | inactive
C=C(C)C1CCC(C)C(=O)C1 (stereo unspecified) | inactive
CC(=O)Oc1ccccc1 | inactive
CCCCCC=O | inactive
CC(C)=CCCC(C)=CCO | inactive
CCC(=O)C(=O)CC | inactive
O=C1Cc2ccccc2O1 | inactive
CCCCCO | inactive
CCCCCCCCCS | inactive
CCCCC(=O)CC | inactive
O=C(c1ccccc1)c1ccccc1 | inactive
CCCCCCCCO | inactive
CCCCCCCCCCO | inactive
CCCCOC=O | inactive
CCCCCCOC(C)=O | inactive

Compound | odorant receptor agonist call
CCCCCCC(C)=O | inactive
CCCCCOC(=O)CCCCC | inactive
O=C1CCOc2ccccc21 | inactive
CCCCCCCO | active
CCCCC(C)=O | inactive
c1ccccc1 | inactive
CCOC(=O)C(C)C | inactive
CCCCC(=O)O | inactive
CCC(C(=O)O)c1ccccc1 (stereo unspecified) | inactive
CC(C)=CCCC(C)CCO (stereo unspecified) | inactive
C=CCOC(=O)CCCCCC | inactive
CCCCCCCC(C)=O | inactive
CCCCCC(=O)CC | inactive
CCCCCCC(=O)[O-].[H+] | inactive
CCCC(C)=O | inactive
CCCCCCCCS | inactive
CCCC(=O)C(C)=O | inactive
CCCCOC(=O)C(C)OC(=O)CCC (stereo unspecified) | inactive
CC(=O)OCC=C(C)C | inactive
